Source: ChEMBL document CHEMBL5055625, “Saturated Oxo Fatty Acids (SOFAs): A Previously Unrecognized Class of Endogenous Bioactive Lipids Exhibiting a Cell Growth Inhibitory Activity” (J Med Chem, 2021)
pIC50: −log10 of the molar value. Calls of active or inactive are those of the source. The rule behind the calls is not given here.

Tests used:
A549 [1] = assay: Growth inhibition of human A549 cells at 50 microM measured after 72 hrs by MTT assay; type: functional; details: for inhibition of growth at 50 µM: read-out: GI
In short: (§1)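 A549, Caco-2 and SF268 cells were grown in DMEM (4.5 g/L glucose) with 10% heat-inactivated FBS and pen-strep at 37 °C, 5% CO2. After 24 h, medium was replaced with compound at 10, 25, 35, 50 or 75 μM (final 0.5% DMSO; vehicle controls) for 72 h. MTT (0.25 mg/mL final) was added for 3 h, formazan was dissolved in DMSO, and A570 minus A690 was read. Triplicate wells per condition were normalized to DMSO control as 100%; IC50 was taken from dose-response curves over ≥3 experiments.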

A549 [2] = assay: Growth inhibition of human A549 cells measured after 72 hrs by MTT assay; type: functional, cell-based; details: A549, 72 h; in short: as §1
Caco-2 = assay: Growth inhibition of human Caco-2 cells up to 75 uM measured after 72 hrs by MTT assay; type: functional, cell-based; in short: as §1
SF-268 = assay: Growth inhibition of human SF-268 cells upto 75 microM measured after 72 hrs by MTT assay; type: functional, cell-based; in short: as §1
HUVEC = assay: Growth inhibition of HUVEC cells upto 75 microM measured after 72 hrs by MTT assay; type: cell-based; details: human
[3] = target: Signal transducer and activator of transcription 3 (Homo sapiens) (UniProt P40763); assay: Inhibition of phosphorylated STAT3 expression in human A549 cells measured at 50 uM by Western blot analysis; type: cell-based
In short: (§2)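 A549 cells were treated with 50 μM compound or DMSO and lysed in RIPA buffer; lysates were spun at 17 000g for 15 min at 4 °C and protein was measured by Bradford assay. 35 μg of protein was run on SDS-PAGE and semidry-transferred to nitrocellulose, then blocked 1 h in 5% BSA/TBS-0.1% Tween-20. Blots were probed overnight at 4 °C with anti-phospho-STAT3 and anti-STAT3 (1:1000) plus β-actin (1:20 000) as loading control, followed by secondary antibodies for 1.30 h at r.t.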

A549 [4] = assay: Antitumor activity against human A549 cells assessed as decrease in STAT3 mRNA expression measured at 50 microM by RT-PCR analysis; type: functional, cell-based
In short: (§3)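 A549 cells were treated with 50 μM compound alongside DMSO controls. mRNA levels were measured by quantitative real-time RT-PCR and expressed relative to the DMSO control.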

A549 [5] = assay: Down regulation of […] protein expression in human A549 cells measured at 50 uM by Western blot analysis; type: functional, cell-based; in short: as §2
A549 [6] = assay: Antitumor activity against human A549 cells assessed as decrease in c-myc mRNA expression measured at 50 microM by RT-PCR analysis; type: functional, cell-based; in short: as §3

Sequence of Signal transducer and activator of transcription 3 (Homo sapiens) (P40763 whole entry): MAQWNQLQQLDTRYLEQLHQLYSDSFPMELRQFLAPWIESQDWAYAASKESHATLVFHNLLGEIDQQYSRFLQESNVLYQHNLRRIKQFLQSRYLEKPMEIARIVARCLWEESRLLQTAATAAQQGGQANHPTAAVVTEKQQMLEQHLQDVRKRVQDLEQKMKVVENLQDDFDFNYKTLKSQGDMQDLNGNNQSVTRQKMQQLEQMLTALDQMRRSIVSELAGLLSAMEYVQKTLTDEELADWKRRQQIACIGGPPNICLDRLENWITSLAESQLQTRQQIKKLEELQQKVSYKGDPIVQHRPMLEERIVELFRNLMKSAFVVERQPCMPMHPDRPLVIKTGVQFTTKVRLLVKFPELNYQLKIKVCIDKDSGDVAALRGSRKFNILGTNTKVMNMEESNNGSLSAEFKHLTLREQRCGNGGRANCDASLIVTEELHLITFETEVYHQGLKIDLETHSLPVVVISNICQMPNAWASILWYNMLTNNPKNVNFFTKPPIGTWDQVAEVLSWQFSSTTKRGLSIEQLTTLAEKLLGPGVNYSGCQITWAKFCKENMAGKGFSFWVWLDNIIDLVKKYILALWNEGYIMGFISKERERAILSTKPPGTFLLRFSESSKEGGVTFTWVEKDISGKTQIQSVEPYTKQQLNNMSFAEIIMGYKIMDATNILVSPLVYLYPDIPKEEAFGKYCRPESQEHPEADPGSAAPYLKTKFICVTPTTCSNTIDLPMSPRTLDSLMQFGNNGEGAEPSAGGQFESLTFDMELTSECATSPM

Structure (SMILES) | pIC50 (A549 [2]) | inhibition [3] | inhibition of growth at 50 µM (A549 [1]) | growth inhibition (GI) (Caco-2) | growth inhibition (GI) (SF-268) | growth inhibition (GI) (A549 [1]) | Activity (HUVEC) | Activity (A549 [4]) | Activity (A549 [5]) | Activity (A549 [6])
CCCCCCCCCC(O)CCCCCCCC(=O)O (stereo not drawn) |  |  | > 50% |  |  |  |  |  |  | 
CCCCCCCCCCCCCCCC(=O)O |  |  |  |  |  | inactive |  |  |  | 
CCCCCCCCCCCCCCCCCC(=O)O |  |  |  |  |  | inactive |  |  |  | 
CCCCCCCCCCC[C@@H](O)CCCCCC(=O)O |  |  | > 50% |  |  |  | Non-Toxic |  |  | 

Continued, in another order:

pIC50 (A549 [2]) | inhibition [3] | Structure (SMILES) | inhibition of growth at 50 µM (A549 [1]) | growth inhibition (GI) (Caco-2) | growth inhibition (GI) (SF-268) | growth inhibition (GI) (A549 [1]) | Activity (HUVEC) | Activity (A549 [4]) | Activity (A549 [5]) | Activity (A549 [6])
4.43 |  | CCCCCCCCCCC(=O)CCCCCCC(=O)O | > 50% | inactive | inactive |  |  |  |  | 
4.31 |  | CCCCCCCCCCCCCC(=O)CCCC(=O)O | > 50% |  |  |  |  |  |  | 
4.59 | Active | CCCCCCCCCCCCC(=O)CCCCC(=O)O | > 50% | inactive | inactive |  | Non-Toxic | Active | Active | Active
4.55 | Active | CCCCCCCCCCCC(=O)CCCCCC(=O)O | > 50% | inactive | inactive |  |  | Active | Active | Active
